# Assay results from ChEMBL document CHEMBL4229382, “Phenylthiazoles with tert-Butyl side chain: Metabolically stable with anti-biofilm activity” (Eur J Med Chem, 2018).
# The source made the active and inactive calls. The rule behind the calls is not given here.
# Assays:
# [1] = system: Staphylococcus aureus; experiment: Antibacterial activity against methicillin-resistant Staphylococcus aureus NRS123 USA400 assessed as change in MIC after 14 serial passages by broth microdilution assay
# [2] = system: Staphylococcus aureus; experiment: Inhibition of biofilm formation in methicillin-resistant Staphylococcus aureus NRS384 USA300 at 1 time MIC after 24 hrs by crystal violet staining-based spectrophotometric analysis relative to control; design: scale not given: the % may be the effect or the level left
# [3] = system: Enterococcus faecalis; experiment: Bactericidal activity against vancomycin-resistant Enterococcus faecalis ATCC 51299 incubated fo 18 hrs followed by re-plating on tryptic soy agar plates at 37 degC for 18 hrs by broth microdilution assay; type: functional; conditions: ATCC 51299, 18 h
# [4] = system: Enterococcus faecalis; experiment: Antibacterial activity against vancomycin-resistant Enterococcus faecalis ATCC 51299 after 18 hrs by broth microdilution assay; type: functional; conditions: ATCC 51299, 18 h
# Method in brief: (§1)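 Broth microdilution: inoculum from 0.5 McFarland suspension diluted to about 5 × 10^5 CFU/mL. Media were cation-adjusted Mueller-Hinton broth for staphylococci, brain heart infusion for E. faecium, and tryptone soya broth for E. faecalis, S. pneumoniae and L. monocytogenes.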
# [5] = system: Streptococcus pneumoniae; experiment: Antibacterial activity against methicillin-resistant Streptococcus pneumoniae ATCC 700677 after 18 hrs by broth microdilution assay; type: functional; conditions: ATCC 700677, 18 h
# Method in brief: as §1
# [6] = Terminal phase volume of distribution at steady state in Sprague-Dawley rat at 5 uM, iv administered as bolus dose by LC-MS/MS analysis; type: ADME, organism-based; conditions: in vivo, read-out: Vbeta
# Method in brief: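 Male naïve Sprague–Dawley rats (n = 3) given tail-vein IV bolus of a 5 µM solution; blood taken into EDTA-K2 over 12 h; plasma protein-precipitated with acetonitrile and measured by LC/MS/MS; parameters from two-compartmental analysis.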
# [7] = system: Staphylococcus aureus; experiment: Inhibition of biofilm formation in methicillin-resistant Staphylococcus aureus NRS384 USA300 after 24 hrs by crystal violet staining-based spectrophotometric analysis
# [8] = Safety index, ratio of cytotoxicity against human Caco2 cells at 32 ug/ml after 2 hrs by MTS assay to antibacterial activity against methicillin-resistant Staphylococcus aureus; type: toxicity, cell-based; conditions: Caco-2 cells
# [9] = system: Streptococcus pneumoniae; experiment: Bactericidal activity against methicillin-resistant Streptococcus pneumoniae ATCC 700677 incubated fo 18 hrs followed by re-plating on tryptic soy agar plates at 37 degC for 18 hrs by broth microdilution assay; type: functional; conditions: ATCC 700677, 18 h
# [10] = system: Staphylococcus aureus; experiment: Antibacterial activity against methicillin-sensitive Staphylococcus aureus NRS107 after 18 hrs by broth microdilution assay; type: functional; conditions: NRS107, 18 h
# Method in brief: as §1
# [11] = system: Caco-2; experiment: Cytotoxicity against human Caco2 cells at 32 ug/ml after 2 hrs by MTS assay; type: cell-based; conditions: caco-2, 2 h
# Method in brief: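 Caco-2 cells grown in DMEM with 20% FBS, non-essential amino acids and penicillin-streptomycin, 37 °C, 5% CO2; exposed in triplicate to compounds (16, 32, 64 µg/mL) for 2 h; MTS added, 4 h further incubation, OD490 read; viability as percent of DMSO-treated controls; two independent experiments.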
# [12] = system: Enterococcus faecium; experiment: Bactericidal activity against vancomycin-resistant Enterococcus faecium ATCC 700221 incubated fo 18 hrs followed by re-plating on tryptic soy agar plates at 37 degC for 18 hrs by broth microdilution assay; conditions: ATCC 700221, 18 h
# [13] = system: Staphylococcus aureus; experiment: Antibacterial activity against methicillin-resistant Staphylococcus aureus NRS123 USA400 assessed as reduction in bacterial growth after 2 to 4 hrs by time kill assay; type: functional, organism-based
# Method in brief: (§2)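 Samples taken at 0, 2, 4, 6, 8, 12 and 24 h were serially diluted in PBS, plated on TSA and incubated ≥18 h for viable CFU/mL. DMSO was the negative control; two independent experiments.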
# [14] = system: Staphylococcus aureus; experiment: Antibacterial activity against methicillin-resistant Staphylococcus aureus 2658 RCMB after 18 hrs by broth microdilution assay; type: functional
# Method in brief: as §1
# [15] = system: Staphylococcus aureus; experiment: Inhibition of biofilm formation in methicillin-resistant Staphylococcus aureus NRS384 USA300 at 2 times MIC after 24 hrs by crystal violet staining-based spectrophotometric analysis relative to control; design: scale not given: the % may be the effect or the level left
# [16] = system: Staphylococcus aureus; experiment: Antibacterial activity against methicillin-sensitive Staphylococcus aureus ATCC 6538 after 18 hrs by broth microdilution assay; type: functional; conditions: ATCC 6538, 18 h
# Method in brief: as §1
# [17] = system: Streptococcus pneumoniae; experiment: Bactericidal activity against cephalosporin-resistant Streptococcus pneumoniae ATCC 51916 incubated fo 18 hrs followed by re-plating on tryptic soy agar plates at 37 degC for 18 hrs by broth microdilution assay; type: functional; conditions: ATCC 51916, 18 h
# [18] = system: Staphylococcus aureus; experiment: Bactericidal activity against methicillin-resistant Staphylococcus aureus NRS119 incubated fo 18 hrs followed by re-plating on tryptic soy agar plates at 37 degC for 18 hrs by broth microdilution assay; type: functional; conditions: NRS119, 18 h
# [19] = system: Staphylococcus aureus; experiment: Antibacterial activity against methicillin-resistant Staphylococcus aureus NRS123 USA400 after 18 hrs by broth microdilution assay; type: functional; conditions: NRS123 USA400, 18 h
# Method in brief: as §1
# [20] = system: Staphylococcus aureus; experiment: Antibacterial activity against methicillin-resistant Staphylococcus aureus NRS385 after 18 hrs by broth microdilution assay; type: functional; conditions: NRS385, 18 h
# Method in brief: as §1
# [21] = system: Staphylococcus aureus; experiment: Antibacterial activity against vancomycin-resistant Staphylococcus aureus VRS10 after 18 hrs by broth microdilution assay; type: functional; conditions: VRS10, 18 h
# Method in brief: as §1
# [22] = system: Streptococcus pneumoniae; experiment: Antibacterial activity against cephalosporin-resistant Streptococcus pneumoniae ATCC 51916 after 18 hrs by broth microdilution assay; type: functional; conditions: ATCC 51916, 18 h
# Method in brief: as §1
# [23] = system: Staphylococcus aureus; experiment: Bactericidal activity against methicillin-sensitive Staphylococcus aureus NRS107 incubated fo 18 hrs followed by re-plating on tryptic soy agar plates at 37 degC for 18 hrs by broth microdilution assay; type: functional; conditions: NRS107, 18 h
# [24] = system: Staphylococcus aureus; experiment: Antibacterial activity against methicillin-resistant Staphylococcus aureus NRS384 USA300 after 18 hrs by broth microdilution assay; type: functional; conditions: NRS384 USA300, 18 h
# Method in brief: as §1
# [25] = system: Staphylococcus aureus; experiment: Bactericidal activity against methicillin-sensitive Staphylococcus aureus ATCC 6538 incubated fo 18 hrs followed by re-plating on tryptic soy agar plates at 37 degC for 18 hrs by broth microdilution assay; type: functional; conditions: ATCC 6538, 18 h
# [26] = system: Staphylococcus aureus; experiment: Bactericidal activity against methicillin-resistant Staphylococcus aureus NRS384 USA300 incubated fo 18 hrs followed by re-plating on tryptic soy agar plates at 37 degC for 18 hrs by broth microdilution assay; type: functional; conditions: NRS384 USA300, 18 h
# [27] = system: Staphylococcus aureus; experiment: Bactericidal activity against methicillin-resistant Staphylococcus aureus NRS385 incubated fo 18 hrs followed by re-plating on tryptic soy agar plates at 37 degC for 18 hrs by broth microdilution assay; type: functional; conditions: NRS385, 18 h
# [28] = system: Staphylococcus aureus; experiment: Antibacterial activity against methicillin-resistant Staphylococcus aureus NRS119 after 18 hrs by broth microdilution assay; type: functional; conditions: NRS119, 18 h
# Method in brief: as §1
# [29] = system: Staphylococcus epidermidis; experiment: Bactericidal activity against methicillin-resistant Staphylococcus epidermidis NRS101 incubated fo 18 hrs followed by re-plating on tryptic soy agar plates at 37 degC for 18 hrs by broth microdilution assay; type: functional; conditions: NRS101, 18 h
# [30] = system: Staphylococcus aureus; experiment: Bactericidal activity against vancomycin-resistant Staphylococcus aureus VRS10 incubated fo 18 hrs followed by re-plating on tryptic soy agar plates at 37 degC for 18 hrs by broth microdilution assay; type: functional; conditions: VRS10, 18 h
# [31] = system: Enterococcus faecium; experiment: Antibacterial activity against vancomycin-resistant Enterococcus faecium ATCC 700221 after 18 hrs by broth microdilution assay; type: functional; conditions: ATCC 700221, 18 h
# Method in brief: as §1
# [32] = system: Staphylococcus aureus; experiment: Antibacterial activity against vancomycin-resistant Staphylococcus aureus VRS12 after 18 hrs by broth microdilution assay; type: functional; conditions: VRS12, 18 h
# Method in brief: as §1
# [33] = system: Staphylococcus epidermidis; experiment: Antibacterial activity against methicillin-resistant Staphylococcus epidermidis NRS101 after 18 hrs by broth microdilution assay; type: functional; conditions: NRS101, 18 h
# Method in brief: as §1
# [34] = system: Staphylococcus aureus; experiment: Bactericidal activity against methicillin-resistant Staphylococcus aureus NRS386 incubated fo 18 hrs followed by re-plating on tryptic soy agar plates at 37 degC for 18 hrs by broth microdilution assay; type: functional; conditions: NRS386, 18 h
# [35] = system: Staphylococcus aureus; experiment: Bactericidal activity against methicillin-resistant Staphylococcus aureus NRS123 USA400 incubated fo 18 hrs followed by re-plating on tryptic soy agar plates at 37 degC for 18 hrs by broth microdilution assay; type: functional; conditions: NRS123 USA400, 18 h
# [36] = system: Listeria monocytogenes; experiment: Antibacterial activity against Listeria monocytogenes ATCC 19111 after 18 hrs by broth microdilution assay; type: functional; conditions: ATCC 19111, 18 h
# [37] = system: Listeria monocytogenes; experiment: Selectivity ratio of MBC to MIC for Listeria monocytogenes ATCC 19111; type: functional
# [38] = system: Staphylococcus aureus; experiment: Antibacterial activity against methicillin-resistant Staphylococcus aureus NRS386 after 18 hrs by broth microdilution assay; type: functional; conditions: NRS386, 18 h
# Method in brief: as §1
# [39] = system: Staphylococcus aureus; experiment: Antibacterial activity against methicillin-resistant Staphylococcus aureus NRS123 USA400 assessed as reduction in bacterial burden measured over 24 hrs by time kill assay; type: functional
# Method in brief: as §2
# [40] = system: Listeria monocytogenes; experiment: Bactericidal activity against Listeria monocytogenes ATCC 19111 incubated fo 18 hrs followed by re-plating on tryptic soy agar plates at 37 degC for 18 hrs by broth microdilution assay; type: functional; conditions: ATCC 19111, 18 h
# [41] = system: Staphylococcus aureus; experiment: Bactericidal activity against vancomycin-resistant Staphylococcus aureus VRS12 incubated fo 18 hrs followed by re-plating on tryptic soy agar plates at 37 degC for 18 hrs by broth microdilution assay; type: functional; conditions: VRS12, 18 h
structure (smiles),measurement,setting,value
Cc1nc(-c2ccc(C(C)(C)C)cc2)sc1-c1ccnc(NCCN)n1,Ratio,[1],1
same,Activity,[2],28%
same,MBC,[3],16 µg/mL
same,MIC,[4],16 µg/mL
same,MIC,[5],2 µg/mL
same,Vd at 5 µM,[6],16.4 L
same,inhibition,[7],Dose-dependent effect
same,"selectivity ratio at 2 h, 32 ug/ml",[8],8 to 30
same,MBC,[9],16 µg/mL
same,MIC,[10],4 µg/mL
same,Activity,[11],Non-Toxic
same,MBC,[12],8 µg/mL
same,Activity,[13],Active
same,MIC,[14],1.17 µg/mL
same,Activity,[15],64%
same,MIC,[16],4 µg/mL
same,MBC,[17],16 µg/mL
Cc1nc(-c2ccc(C(C)(C)C)cc2)sc1-c1ccnc(NC(=N)c2cccnc2)n1,MBC,[18],4 µg/mL
same,MIC,[19],4 µg/mL
same,MIC,[20],4 µg/mL
same,MIC,[21],4 µg/mL
same,MIC,[22],4 µg/mL
same,MBC,[23],4 µg/mL
same,MIC,[24],4 µg/mL
same,MBC,[25],4 µg/mL
same,Activity,[2],45.8%
same,MBC,[26],4 µg/mL
same,MIC,[4],8 µg/mL
same,MBC,[27],4 µg/mL
same,MIC,[5],4 µg/mL
same,MIC,[28],4 µg/mL
same,inhibition,[7],Dose-dependent effect
same,MBC,[29],> 64 µg/mL
same,"selectivity ratio at 2 h, 32 ug/ml",[8],8 to 30
same,MBC,[30],4 µg/mL
same,MBC,[9],8 µg/mL
same,MIC,[31],8 µg/mL
same,MIC,[32],4 µg/mL
same,MIC,[33],64 µg/mL
same,MBC,[34],4 µg/mL
same,MBC,[35],4 µg/mL
same,MIC,[36],4 µg/mL
same,Ratio,[37],>3
same,MIC,[10],4 µg/mL
same,Activity,[11],Non-Toxic
same,MBC,[12],16 µg/mL
same,MIC,[14],0.78 µg/mL
same,MIC,[38],4 µg/mL
same,Activity,[15],65.2%
same,Activity,[39],2.3 log10CFU/ml
same,MIC,[16],4 µg/mL
same,MBC,[17],8 µg/mL
same,MBC,[40],64 µg/mL
same,MBC,[41],4 µg/mL
